Experimental data reported in the array DNA melting data of Ke et al. (doi:10.1101/2024.01.08.574731).

Tests used:
[1] = melting temperature; fluorescence melt of hairpins on a sequencing array, two-state fit, raised by 9.35 °C to match UV melts; conditions: sodium 0.088 M
How it was run: (§1)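 Cy3 signals were normalised both to pre-quench Cy3 and to control constructs. They came from library hairpins carrying annealed Cy3 and quencher oligos on a sequenced MiSeq flow cell, imaged in 50 mM Na-HEPES pH 8.0, 25 mM NaCl, in 2.5 °C steps up to 60 °C. Bootstrapped two-state fits gave melting temperature and folding enthalpy, and four replicates were combined by inverse variance. Fitted temperatures were then raised by 9.35 °C to match UV melts.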

[2] = folding enthalpy; higher = less favourable; fluorescence melt of hairpins on a sequencing array, two-state fit; conditions: sodium 0.088 M
How it was run: as §1

GTTCGTGGAAACGTGAAC ((((..(....)..))))
Tm [1]: 34.8 °C | folding enthalpy [2]: -15.3 kcal/mol

GTTCTACGAAAGTATAAC (((.(((....))).)))
Tm [1]: 34.5 °C | folding enthalpy [2]: -24 kcal/mol

GTTCTAGCGAAAGCTAAC (((..(((....))))))
Tm [1]: 28.9 °C | folding enthalpy [2]: -9.98 kcal/mol

GTTCTAGGAAACTAGAAC (((((((....)))))))
Tm [1]: 53.1 °C | folding enthalpy [2]: -35 kcal/mol

GTTCTCACGAAAGTGAAC (((..(((....))))))
Tm [1]: 31.6 °C | folding enthalpy [2]: -10.9 kcal/mol

GTTCTCGAAAGAGAAAC ((((((....))).)))
Tm [1]: 39.7 °C | folding enthalpy [2]: -17 kcal/mol

GTTCTGCGAAAGCACAAC (((.(((....))).)))
Tm [1]: 33.3 °C | folding enthalpy [2]: -12.6 kcal/mol

GTTCTTGGAAACGAGAAC (((((.(....).)))))
Tm [1]: 43.6 °C | folding enthalpy [2]: -28.6 kcal/mol

GTTGACACGAAAGTGAAC (((..(((....))))))
Tm [1]: 34.1 °C | folding enthalpy [2]: -14.2 kcal/mol

GTTGACCGAAAGGTGAAC (((.(((....))).)))
Tm [1]: 48.4 °C | folding enthalpy [2]: -27 kcal/mol

GTTGACGAAAGTCAGAAC ((((((....)))..)))
Tm [1]: 36.5 °C | folding enthalpy [2]: -10.4 kcal/mol

GTTGACGAAAGTCGAAC ((((((....))).)))
Tm [1]: 45.4 °C | folding enthalpy [2]: -18.4 kcal/mol

GTTGACGGAAACGCCAAC ((((.((....)).))))
Tm [1]: 49.6 °C | folding enthalpy [2]: -39.8 kcal/mol

GTTGACGGAAACGTCAAC (((((((....)))))))
Tm [1]: 66.9 °C | folding enthalpy [2]: -33.6 kcal/mol

GTTGACGGAAACGTCGAC ((.((((....)))).))
Tm [1]: 54.8 °C | folding enthalpy [2]: -43.4 kcal/mol

GTTGACGGAAACGTTAAC (((.(((....))).)))
Tm [1]: 47.1 °C | folding enthalpy [2]: -27 kcal/mol

GTTGAGCCGAAAGGCAAC (((..(((....))))))
Tm [1]: 38.8 °C | folding enthalpy [2]: -10.6 kcal/mol

GTTGAGGGAAACCTCAAC (((((((....)))))))
Tm [1]: 59.8 °C | folding enthalpy [2]: -42.2 kcal/mol

GTTGATGGAAACATCGAC ((.((((....)))).))
Tm [1]: 48.5 °C | folding enthalpy [2]: -35.9 kcal/mol

GTTGCACGAAAGTGGAAC (((.(((....))).)))
Tm [1]: 56.6 °C | folding enthalpy [2]: -35.5 kcal/mol

GTTGCACGAAAGTGTAAC (((.(((....))).)))
Tm [1]: 55.5 °C | folding enthalpy [2]: -29.8 kcal/mol

GTTGCAGAAATGCAAC ((((((....))))))
Tm [1]: 57.5 °C | folding enthalpy [2]: -35.3 kcal/mol

GTTGCAGGAAACCGCAAC (((((.(....).)))))
Tm [1]: 51.5 °C | folding enthalpy [2]: -43.8 kcal/mol

GTTGCAGGAAACTGCAGC (.(((((....))))).)
Tm [1]: 51.5 °C | folding enthalpy [2]: -17.4 kcal/mol

GTTGCCGAAAGGCAGAAC ((((((....)))..)))
Tm [1]: 37.3 °C | folding enthalpy [2]: -8.61 kcal/mol

GTTGCCGAAAGGCATAAC ((((((....)))..)))
Tm [1]: 36.8 °C | folding enthalpy [2]: -9 kcal/mol

GTTGCCGAAAGGCCCAAC ((((((....)))..)))
Tm [1]: 29.4 °C | folding enthalpy [2]: -6.79 kcal/mol

GTTGCCGAAAGGCTAAC ((((((....))).)))
Tm [1]: 42.3 °C | folding enthalpy [2]: -14 kcal/mol

GTTGCCGAAAGGCTCAAC ((((((....)))..)))
Tm [1]: 29.8 °C | folding enthalpy [2]: -7.95 kcal/mol

GTTGCCGCGAAAGCGAAC (((..(((....))))))
Tm [1]: 35.6 °C | folding enthalpy [2]: -12.6 kcal/mol

GTTGCCGGAAACGACAAC ((((.((....)).))))
Tm [1]: 48.5 °C | folding enthalpy [2]: -28 kcal/mol

GTTGCGCGAAAGCGAAAC (((.(((....))).)))
Tm [1]: 59.5 °C | folding enthalpy [2]: -27.8 kcal/mol

GTTGCGGGAAACCGCAGC (.(((((....))))).)
Tm [1]: 56.4 °C | folding enthalpy [2]: -14.2 kcal/mol

GTTGCTGGAAACAGCGAC ((.((((....)))).))
Tm [1]: 54.3 °C | folding enthalpy [2]: -39.6 kcal/mol

GTTGCTGGAAACAGTAGC (.(.(((....))).).)
Tm [1]: 35.3 °C | folding enthalpy [2]: -19.7 kcal/mol

GTTGGACCGAAAGGTAAC (((..(((....))))))
Tm [1]: 35.8 °C | folding enthalpy [2]: -20 kcal/mol

GTTGGAGGAAACTTCAAC ((((.((....)).))))
Tm [1]: 41.9 °C | folding enthalpy [2]: -31.4 kcal/mol

GTTGGCCGAAAGGCTAAC (((.(((....))).)))
Tm [1]: 58.3 °C | folding enthalpy [2]: -28.6 kcal/mol

GTTGGCGAAAGCCCAAAC ((((((....)))..)))
Tm [1]: 24.8 °C | folding enthalpy [2]: -7.1 kcal/mol

GTTGGCGAAAGCCGTAAC ((((((....)))..)))
Tm [1]: 33.4 °C | folding enthalpy [2]: -9.54 kcal/mol

GTTGGCGGAAACGCCGAC ((.((((....)))).))
Tm [1]: 59.4 °C | folding enthalpy [2]: -25 kcal/mol

GTTGGCGGAAACGCTGAC ((..(((....)))..))
Tm [1]: 45 °C | folding enthalpy [2]: -16.8 kcal/mol

GTTGGCGGAAACGTCGAC ((.(.((....)).).))
Tm [1]: 47.6 °C | folding enthalpy [2]: -19.1 kcal/mol

GTTGGGACGAAAGTCAAC (((..(((....))))))
Tm [1]: 41.5 °C | folding enthalpy [2]: -19.6 kcal/mol

GTTGGGGCGAAAGCCAAC (((..(((....))))))
Tm [1]: 46 °C | folding enthalpy [2]: -16.5 kcal/mol

GTTGGTCGAAAGACAAC (((.(((....))))))
Tm [1]: 45.7 °C | folding enthalpy [2]: -20.4 kcal/mol

GTTGGTCGAAAGACGAAC (((.(((....))).)))
Tm [1]: 48.1 °C | folding enthalpy [2]: -29.9 kcal/mol

GTTGGTGCGAAAGCAAAC (((..(((....))))))
Tm [1]: 43 °C | folding enthalpy [2]: -20.7 kcal/mol

GTTGGTGGAAACACTAAC (((.(((....))).)))
Tm [1]: 45 °C | folding enthalpy [2]: -29.6 kcal/mol

GTTGGTGGAAACACTAGC (.(.(((....))).).)
Tm [1]: 27.8 °C | folding enthalpy [2]: -9.95 kcal/mol

GTTGGTGGAAACATCAAC ((((.((....)).))))
Tm [1]: 46.5 °C | folding enthalpy [2]: -37.8 kcal/mol

GTTGGTGGAAACGCTAAC (((.(.(....).).)))
Tm [1]: 30.7 °C | folding enthalpy [2]: -14 kcal/mol

GTTGTACGAAAGTAAAAC (((.(((....))).)))
Tm [1]: 38.8 °C | folding enthalpy [2]: -26.7 kcal/mol

GTTGTAGGAAACTACAAC (((((((....)))))))
Tm [1]: 56.1 °C | folding enthalpy [2]: -40.5 kcal/mol

GTTGTAGGAAACTATGAC ((..(((....)))..))
Tm [1]: 26.6 °C | folding enthalpy [2]: -14.1 kcal/mol

GTTGTCCGAAAGGAAAAC (((.(((....))).)))
Tm [1]: 44.9 °C | folding enthalpy [2]: -26.9 kcal/mol

GTTGTCCGAAAGGAGAAC (((.(((....))).)))
Tm [1]: 51.2 °C | folding enthalpy [2]: -28.5 kcal/mol

GTTGTCGAAAGACCAAAC ((((((....)))..)))
Tm [1]: 26 °C | folding enthalpy [2]: -10.6 kcal/mol

GTTGTCGAAAGACCAAC ((((((....))).)))
Tm [1]: 38 °C | folding enthalpy [2]: -20.4 kcal/mol

GTTGTCGAAAGACGAAC ((((((....))).)))
Tm [1]: 39.8 °C | folding enthalpy [2]: -17.9 kcal/mol

GTTGTCGAAAGACGGAAC ((((((....)))..)))
Tm [1]: 31.3 °C | folding enthalpy [2]: -10.3 kcal/mol

GTTGTCGCGAAAGCGAAC (((..(((....))))))
Tm [1]: 56.9 °C | folding enthalpy [2]: -15.7 kcal/mol

GTTGTCGGAAACGGTAAC (((..((....))..)))
Tm [1]: 33.1 °C | folding enthalpy [2]: -21.9 kcal/mol

GTTGTGAAAACAAC (((((....)))))
Tm [1]: 50.5 °C | folding enthalpy [2]: -29.6 kcal/mol

GTTGTGCGAAAGCAAAC (((.(((....))))))
Tm [1]: 46.8 °C | folding enthalpy [2]: -16.5 kcal/mol

GTTGTGCGAAAGCAGAAC (((.(((....))).)))
Tm [1]: 54.1 °C | folding enthalpy [2]: -30.9 kcal/mol

GTTGTGGGAAACTACAAC (((((.(....).)))))
Tm [1]: 46.3 °C | folding enthalpy [2]: -36.1 kcal/mol

GTTGTTCGAAAGAAAAAC (((.(((....))).)))
Tm [1]: 34.9 °C | folding enthalpy [2]: -29.1 kcal/mol

GTTGTTGGAAACAACGAC ((.((((....)))).))
Tm [1]: 55.9 °C | folding enthalpy [2]: -18.6 kcal/mol

GTTTAACCGAAAGGTAAC (((..(((....))))))
Tm [1]: 29.7 °C | folding enthalpy [2]: -10.4 kcal/mol

GTTTAAGGAAACTTAAGC (.(((((....))))).)
Tm [1]: 32.4 °C | folding enthalpy [2]: -13.9 kcal/mol

GTTTAAGGAAACTTGAAC (((.(((....))).)))
Tm [1]: 35 °C | folding enthalpy [2]: -18.5 kcal/mol

GTTTACCGAAAGGTCAAC (((.(((....))).)))
Tm [1]: 39.1 °C | folding enthalpy [2]: -24.8 kcal/mol

GTTTACGGAAACGTAAAC (((((((....)))))))
Tm [1]: 57.5 °C | folding enthalpy [2]: -41.1 kcal/mol

GTTTACGGAAACGTAGAC ((.((((....)))).))
Tm [1]: 40.3 °C | folding enthalpy [2]: -24.7 kcal/mol

GTTTAGCGAAAGCTAAC (((.(((....))))))
Tm [1]: 44.1 °C | folding enthalpy [2]: -11.7 kcal/mol

GTTTAGCGAAAGCTTAAC (((.(((....))).)))
Tm [1]: 44.1 °C | folding enthalpy [2]: -22.1 kcal/mol

GTTTAGGAAACTAAAC ((((((....))))))
Tm [1]: 44.7 °C | folding enthalpy [2]: -30.6 kcal/mol

GTTTAGGGAAACCTGAAC (((.(((....))).)))
Tm [1]: 38.5 °C | folding enthalpy [2]: -34.8 kcal/mol

GTTTAGGGAAACTTGAAC (((.(.(....).).)))
Tm [1]: 34.1 °C | folding enthalpy [2]: -13 kcal/mol

GTTTAGTCGAAAGACAAC (((..(((....))))))
Tm [1]: 27.4 °C | folding enthalpy [2]: -10.8 kcal/mol

GTTTATGCGAAAGCAAAC (((..(((....))))))
Tm [1]: 28.1 °C | folding enthalpy [2]: -8.45 kcal/mol

GTTTCAGAAATGAAAC ((((((....))))))
Tm [1]: 47.2 °C | folding enthalpy [2]: -27.3 kcal/mol

GTTTCAGGAAACTGAAAC (((((((....)))))))
Tm [1]: 55.3 °C | folding enthalpy [2]: -45 kcal/mol

GTTTCAGGAAACTGAAGC (.(((((....))))).)
Tm [1]: 38.9 °C | folding enthalpy [2]: -22.2 kcal/mol

GTTTCAGGAAACTGAGAC ((.((((....)))).))
Tm [1]: 37.3 °C | folding enthalpy [2]: -24.9 kcal/mol

GTTTCCCCGAAAGGGAAC (((..(((....))))))
Tm [1]: 38.5 °C | folding enthalpy [2]: -13.7 kcal/mol

GTTTCCCGAAAGGGGAAC (((.(((....))).)))
Tm [1]: 56.1 °C | folding enthalpy [2]: -36.2 kcal/mol

GTTTCCGAAAGGAATAAC ((((((....)))..)))
Tm [1]: 30.2 °C | folding enthalpy [2]: -12 kcal/mol

GTTTCCGAAAGGAGCAAC ((((((....)))..)))
Tm [1]: 26.8 °C | folding enthalpy [2]: -11.8 kcal/mol

GTTTCCGAAAGGATAAAC ((((((....)))..)))
Tm [1]: 29.7 °C | folding enthalpy [2]: -15.8 kcal/mol
